Test results as given in PubChem BioAssay AID488830 (Molecular Libraries Program, Specialized Chemistry Center, …, 2010).
Calls of active or inactive are those of the source.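 The calls were made as follows: active = IC50 at or below 10 µM; inactive = the rest.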

System: HeLa UbG76V-GFP reporter turnover, GFP imaging
Assay: inhibitors of p97-dependent reporter degradation, SAR follow-up, imaging, human cell line, second optimization round (AID 488830)
Procedure, shortened: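 test system = UbG76V-GFP reporter HeLa cells | probe or stimulus = 4 µM MG132 reporter-loading pre-treatment | timing = 1 h MG132, 70–170 min compound chase | technique = GFP fluorescence imaging, mean per-cell intensity over ~500 cells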

Row | Structure (SMILES) | IC50
1 | O=[N+]([O-])c1cccc(Nc2nc(NCc3ccccc3)c3ccccc3n2)c1 | 19 µM (inactive)
2 | c1ccc(CNc2nc(N3CCCc4ccccc43)nc3ccccc23)cc1 | 10 µM (inactive)
3 | Fc1ccccc1-c1nc(NCc2ccccc2)c2ccccc2n1 | 8 µM
4 | COc1ccc(F)cc1Nc1nc(NCc2ccccc2)c2ccccc2n1 | 9.3 µM
5 | COc1ccc2nc(NCc3ccccc3)nc(NCc3ccccc3)c2c1 | 8.6 µM
6 | Fc1cccc(CNc2nc(Nc3cccc(Cl)c3)nc3ccccc23)c1 | 6.3 µM
7 | COc1ccccc1CNc1nc(Cl)nc2ccccc12 | 19 µM (inactive)
8 | Fc1cccc(CNc2nc(Cl)nc3ccccc23)c1 | 20 µM (inactive)
9 | Clc1ccc(CNc2nc(Nc3cccc(Cl)c3)nc3ccccc23)cc1 | 7.6 µM
10 | Cc1ccccc1CNc1nc(Cl)nc2ccccc12 | > 25 µM (inactive)
11 | COc1ccc(CNc2nc(Nc3cccc(Cl)c3)nc3ccccc23)cc1 | 11 µM (inactive)
12 | COc1ccc(Nc2nc(Nc3ccc(OC)cc3)c3ccccc3n2)cc1 | 23 µM (inactive)
13 | COc1cc2nc(NCc3ccccc3)nc(NCc3ccccc3)c2cc1OC | 8.8 µM
14 | COc1cccc(CNc2nc(Nc3cccc(Cl)c3)nc3ccccc23)c1 | 9.9 µM
15 | O=C(NCc1ccco1)c1cc(S(=O)(=O)N2CCOCC2)ccc1Cl | > 25 µM (inactive)
16 | Clc1nc(NCc2ccc(Br)cc2)c2ccccc2n1 | 15 µM (inactive)
17 | Clc1cccc2nc(NCc3ccccc3)nc(NCc3ccccc3)c12 | 16 µM (inactive)
18 | COc1ccc(Nc2nc(Nc3cccc(Cl)c3)nc3ccccc23)cc1 | 13 µM (inactive)
19 | O=C(C1CCCN(S(=O)(=O)c2cnc[nH]2)C1)N(CCc1ccccc1)Cc1ccccc1 (stereo unspecified) | 12 µM (inactive)
20 | CC(C)(C)NC(=O)Nc1ccc2nccnc2c1 | > 25 µM (inactive)
21 | Cc1ccc(F)cc1Nc1nc(NCc2ccccc2)c2ccccc2n1 | 5 µM

Row | Structure (SMILES) | IC50
22 | c1ccc(CNc2nc(N3CCc4ccccc43)nc3ccccc23)cc1 | 11 µM (inactive)
23 | O=S(=O)(NC1CCCCC1)c1ccc(Br)cc1 | > 30 µM (inactive)
24 | COc1ccc(Cl)cc1Nc1nc(NCc2ccccc2)c2ccccc2n1 | 16 µM (inactive)
25 | CC(=O)Nc1ccc(NC(=O)c2ccccc2F)cc1 | > 25 µM (inactive)
26 | FC(F)(F)c1ccc2c(NCc3ccccc3)nc(NCc3ccccc3)nc2c1 | 19 µM (inactive)
27 | Cc1ccc(C2=[N+]([O-])C3(CCCCC/C3=N\O)N(O)C2(C)C)o1 (stereo unspecified) | > 25 µM (inactive)
28 | COc1ccccc1CNc1nc(Nc2cccc(Cl)c2)nc2ccccc12 | 11 µM (inactive)
29 | Brc1cccc2c(NCc3ccccc3)nc(NCc3ccccc3)nc12 | > 30 µM (inactive)
30 | Clc1cccc(Nc2nc(NCc3ccc(Br)cc3)c3ccccc3n2)c1 | 10 µM (inactive)
31 | COc1cccc2c(NCc3ccccc3)nc(NCc3ccccc3)nc12 | 10 µM (inactive)
32 | Clc1ccc2c(NCc3ccccc3)nc(NCc3ccccc3)nc2c1 | 6.3 µM
33 | Cc1ccc2c(NCc3ccccc3)nc(NCc3ccccc3)nc2c1 | 6.1 µM
34 | Clc1cccc(CNc2nc(Cl)nc3ccccc23)c1 | 18 µM (inactive)
35 | Fc1ccc(CNc2nc(Nc3cccc(Cl)c3)nc3ccccc23)cc1 | 5.7 µM
36 | COc1cccc(CNc2nc(Cl)nc3ccccc23)c1 | 13 µM (inactive)
37 | Clc1cccc(Nc2nc(NCc3ccccc3Cl)c3ccccc3n2)c1 | 18 µM (inactive)
38 | Clc1nc(NCc2ccccc2Br)c2ccccc2n1 | 13 µM (inactive)
39 | COc1ccc(Nc2nc(NCc3ccccc3)c3ccccc3n2)cc1F | 4.7 µM
40 | Clc1ccc(Nc2nc(Nc3cccc(Cl)c3)nc3ccccc23)cc1 | 21 µM (inactive)
41 | Clc1ccc(CNc2nc(Cl)nc3ccccc23)cc1 | 14 µM (inactive)
42 | Cc1ccc(Nc2nc(Nc3ccc(C)cc3)c3ccccc3n2)cc1 | 21 µM (inactive)

Row | Structure (SMILES) | IC50
43 | N#Cc1ccc2c(NCc3ccccc3)nc(NCc3ccccc3)nc2c1 | 21 µM (inactive)
44 | Clc1nc(NCc2ccccc2Cl)c2ccccc2n1 | 11 µM (inactive)
45 | Cc1cccc(CNc2nc(Cl)nc3ccccc23)c1 | 22 µM (inactive)
46 | Cc1ccc(Cl)cc1Nc1nc(NCc2ccccc2)c2ccccc2n1 | 7 µM
47 | Clc1ccc2nc(NCc3ccccc3)nc(NCc3ccccc3)c2c1 | 6.6 µM
48 | FC(F)(F)c1cccc(Nc2nc(NCc3ccccc3)c3ccccc3n2)c1 | 21 µM (inactive)
49 | Cc1cc(F)cc(Nc2nc(NCc3ccccc3)c3ccccc3n2)c1 | 5.4 µM
50 | CCOC(=O)NC(NC(=O)OCC)C(=O)c1ccc(F)cc1 | > 25 µM (inactive)
51 | O=C1C(C=NCC2CCCO2)=C(O)c2ccccc21 (stereo unspecified) | > 25 µM (inactive)
52 | Brc1ccc2c(NCc3ccccc3)nc(NCc3ccccc3)nc2c1 | 10 µM (inactive)
53 | Clc1cccc(Nc2nc(Nc3ccccc3)c3ccccc3n2)c1 | 12 µM (inactive)
54 | CC1(C)N(O)CC(c2cccs2)=[N+]1[O-] | > 25 µM (inactive)
55 | Cc1ccc(Nc2nc(Nc3cccc(Cl)c3)nc3ccccc23)cc1 | > 30 µM (inactive)
56 | Fc1cccc2nc(NCc3ccccc3)nc(NCc3ccccc3)c12 | 13 µM (inactive)
57 | Clc1nc(NCc2cccc(Br)c2)c2ccccc2n1 | 19 µM (inactive)
58 | Fc1ccc2nc(NCc3ccccc3)nc(NCc3ccccc3)c2c1 | 8.2 µM
59 | c1ccc(CNc2nc(N3CCNc4ccccc43)nc3ccccc23)cc1 | 6.3 µM
60 | Clc1cccc(Nc2nc(NCc3cccc(Br)c3)c3ccccc3n2)c1 | 9.9 µM
61 | c1ccc(Nc2nc(Nc3ccccc3)c3ccccc3n2)cc1 | 7.2 µM
62 | COc1c(F)cccc1Nc1nc(NCc2ccccc2)c2ccccc2n1 | 12 µM (inactive)
63 | Cc1c(F)cccc1Nc1nc(NCc2ccccc2)c2ccccc2n1 | 3.7 µM

Row | Structure (SMILES) | IC50
64 | CC(C)n1c2ccccc2c2nnc(SCC(=O)OCN3C(=O)c4ccccc4C3=O)nc21 | 20 µM (inactive)
65 | Fc1ccccc1CNc1nc(Nc2cccc(Cl)c2)nc2ccccc12 | 7.8 µM
66 | Cc1ccc(Nc2nc(NCc3ccccc3)c3ccccc3n2)cc1F | 5.2 µM
67 | COc1ccc(CNc2nc(Cl)nc3ccccc23)cc1 | 18 µM (inactive)
68 | Fc1cccc2c(NCc3ccccc3)nc(NCc3ccccc3)nc12 | 18 µM (inactive)
69 | Cc1ccc(CNc2nc(Nc3cccc(Cl)c3)nc3ccccc23)cc1 | 12 µM (inactive)
70 | Clc1cccc(CNc2nc(Nc3cccc(Cl)c3)nc3ccccc23)c1 | 15 µM (inactive)
71 | Fc1ccc(CNc2nc(Cl)nc3ccccc23)cc1 | 21 µM (inactive)
72 | Fc1ccc2c(NCc3ccccc3)nc(NCc3ccccc3)nc2c1 | 6.1 µM
73 | CC(C)Sc1oc(-c2ccco2)nc1S(=O)(=O)c1ccc(F)cc1 | 28 µM (inactive)
74 | Cc1ccc(CNc2nc(Cl)nc3ccccc23)cc1 | > 25 µM (inactive)
75 | COc1c(Cl)cccc1Nc1nc(NCc2ccccc2)c2ccccc2n1 | 6.3 µM
76 | Fc1ccccc1CNc1nc(Cl)nc2ccccc12 | 15 µM (inactive)
77 | CN1CCN(S(=O)(=O)c2ccc(NC(=O)c3cccc(S(=O)(=O)N4CCCC4)c3)cc2)CC1 | > 25 µM (inactive)
78 | Cc1c(Cl)cccc1Nc1nc(NCc2ccccc2)c2ccccc2n1 | 5.5 µM
79 | Cc1cccc(CNc2nc(Nc3cccc(Cl)c3)nc3ccccc23)c1 | 9.7 µM
80 | c1ccc(CNc2nc(N3CCOc4ccccc43)nc3ccccc23)cc1 | 7 µM
81 | Clc1cccc(Nc2nc(NCc3ccccc3Br)c3ccccc3n2)c1 | 12 µM (inactive)
